The list shows a part of the results. Active and inactive are the calls of the source.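 Rule for the calls: active = mean inhibition across replicates above a set limit taken from the earlier primary screen (cut at about 28% in these data); inactive = the rest.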
What follows are compounds tested on Epstein-Barr virus nuclear antigen 1 (EBNA-1) DNA-binding domain, Human herpesvirus 4 (assay: EBNA-1 DNA-binding inhibitors, retest, confirmation, biochemical, fluorescence polarization, triplicate (AID 2292;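 note: plate controls were EBNA-1 protein with DMSO for no effect and wells lacking EBNA-1 for full effect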)). Details: Recombinant EBNA-1 DBD, Cy5-DNA fluorescence polarization; at 14.8 µM; active compounds read high.
In short: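 Assay system: E. coli-made EBNA-1 DBD, residues 448-610; Quantity: 246 nM protein; Buffer or medium: Tris-NaCl buffer, pH 7.4; Schedule: 30 min protein-DNA premix, then 1 h compound exposure, RT; Measured by: FP at Ex 620 nm / Em 688 nm; Evaluation: percent inhibition from mP, scaled between no-protein and protein-only wells; Repeats: triplicate.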

inhibition, active:
CCOc1ccc(C(=O)NC(=S)Nc2ccc(NC(=O)C(C)C)cc2)cc1[N+](=O)[O-] 55.5%
N#Cc1ccc(N2Cc3ccccc3/C2=N/C(=O)Nc2ccc(Cl)cc2)cc1 67.7%
COc1ccc(C(=O)Nc2cccc(NC(=O)c3ccc(OC)cc3OC)n2)c(OC)c1 31.9%
O=C(COc1ccc(/C=N/NC(=O)c2ccc(O)cc2)cc1)Nc1ccc([N+](=O)[O-])cc1 51.1%
CCC(=O)Nc1ccc(C(=O)Nc2ccc3c(c2)C(=O)N(CC2CCCO2)C3=O)cc1 (stereo unspecified) 58.2%
COc1ccc(-c2nonc2NC(=O)c2oc3ccc(F)cc3c2C)cc1OC 58.1%
COc1ccc(C(=O)CSc2nnc(NC(=O)C3CC(=O)N(c4cccc(OC)c4)C3)s2)cc1 (stereo unspecified) 52.3%
Cc1ccc(C(=O)NNC(=O)c2cc3cc4ccccc4nc3s2)cc1 29.3%
CCOc1ccc(OCC)c(NC(=O)C(NS(=O)(=O)c2ccc3c(c2)oc(=O)n3C)C(C)C)c1 (stereo unspecified) 62.8%
CCOC(=O)c1ccc(NC(=O)C2CC(=O)Nc3nc4ccccc4n32)cc1 (stereo unspecified) 61%
CCOc1cccc(NC(=O)Cn2nc(-c3ccc4c(c3)OCCO4)ccc2=O)c1 64.7%
COc1ccc(NC(=O)NCc2ccc3c(c2)OCO3)c(OC)c1 57%
O=C(Nc1ccc2ccccc2c1)Nc1ccc2snnc2c1 142%
COC(=O)C1=CN(Cc2ccc(OC)cc2)C=C(C(=O)OC)C1c1ccc(O)c(OC)c1 37.1%

inhibition, inactive:
Nc1ccc(S(=O)(=O)Nc2nccc(/C=C/c3ccc(Br)s3)n2)cc1 8.99%
CC(=O)Nc1ccc(S(=O)(=O)NCC(=O)OCc2cc(=O)oc3ccc4ccccc4c23)cc1 5.47%
C/C(=N\N=C(N)N)c1ccc(Cl)cc1 2.77%
CC(=O)c1c(C)[nH]c(C(=O)OCC(=O)Nc2sc3c(c2C#N)CCCC3)c1C 25.9%
COC(=O)CSc1nc(C)c2ccc(OC)cc2n1 -0.23%
O=C(CCCn1c(SCC(=O)c2ccc(F)cc2)nc2ccccc2c1=O)NCc1ccco1 16.5%
CCOc1cccc(SCc2noc(C(=O)NC(C)C)c2C(=O)O)c1 -11.1%
COc1ccc(C)cc1NC(=O)NCc1ccccn1 -7.1%
Cc1ccc(O)c(/C=N/NC(=O)COc2ccc3c(C)cc(=O)oc3c2)c1 -12.4%
Nc1nnc(SCC(=O)Nc2ccc3nc(SCC(=O)Nc4ccccc4)sc3c2)s1 24.9%
COc1ccc(CCNC(=S)N2CCN(S(=O)(=O)c3ccc(F)cc3)CC2)cc1 3.15%
COc1ccc(-c2ccc(Nc3ccc(S(=O)(=O)N4CCCC4)cc3)nn2)cc1OC -1.8%
CCc1nccn1S(=O)(=O)c1cccc([N+](=O)[O-])c1 1.11%
COc1ccc(CNc2nc3c(c(=O)[nH]c(=O)n3C)n2Cc2ccccc2)cc1 7.27%
CCOc1[nH]n(-c2ccc(Cl)cc2)c(=O)c1C=Nc1ccc(O)cc1 -11.1%
Cc1cccc(N(CC(=O)Nc2ccc(-c3nc4ccc(C)cc4s3)cc2)S(C)(=O)=O)c1 12.2%
Cc1ccc(-c2nn(-c3ccccc3)cc2/C=C2\SC(=S)N(CCCCCC(=O)O)C2=O)o1 16.8%
CCOc1ccc(NC(=O)c2ccc(NC(=O)COC(=O)c3ccc(NC(=O)CC#N)cc3)cc2)cc1 3.81%
O=C(Nc1cccc(NC(=O)c2ccc(Br)cc2)c1)c1ccccc1 20.8%
Cc1[nH]n(C(N)=S)c(=O)c1N=Nc1ccc(Cl)cc1Cl -9.96%
N#Cc1nc(N)nc(N(c2ccccc2)c2ccccc2)n1 -5.35%
Cc1cccc(NC(=O)Cn2c(=O)n(Cc3ccccc3)c(=O)c3c(C)c(C)sc32)c1 5.76%

— PubChem BioAssay AID2292 (The Scripps Research Institute Molecular Screening Center, 2010)
